The subject of one assay is A-431. Nature of the assay: Antiproliferative activity against human A431 cells after 72 hrs. In kind it is functional, cell-based. The conditions noted are these: A-431, 72 h.
Another assay relates to IGROV-1. Nature of the assay: Antiproliferative activity against human IGROV1 cells after 72 hrs. Type of assay: functional, cell-based. The conditions noted are these: IGROV-1, 72 h.
Assay [1] can be described thus: Inhibition of yeast full-length recombinant HSP90 ATPase activity expressed in Escherichia coli strain BL21(DE3) assessed as inorganic phosphate release after 3 hrs. The arrangement: species or system Saccharomyces cerevisiae.
In a further assay the test system is NCI-H460. Nature of the assay: Antiproliferative activity against human NCI-H460 cells after 72 hrs. The conditions noted are these: NCI-H460, 72 h. In kind it is functional, cell-based.
A short description of assay [2]: Binding affinity to HSP90 after 4 hrs by fluorescence polarization assay. A general note: Polarisation of emitted light reports the rotation of a fluorescent probe.
Assay [3] is described as follows: Antiproliferative activity against human JR8 cells after 72 hrs. In kind it is functional, cell-based. The conditions noted are these: JR8, 72 h.
A short description of assay [4]: Antiproliferative activity against human STO cells after 72 hrs. In kind it is functional, cell-based. The method, boiled down:
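Cells seeded 24 h before, then exposed to compound for 72 h (about three doublings in controls), in medium with 10% heat-inactivated FBS at 37 °C. Compound dissolved fresh in DMSO and diluted in medium. Adherent cells trypsinized and counted electronically. IC50 is the concentration giving 50% growth inhibition, read from dose–response curves.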

Assay [5] has as its target T1, Heat shock protein HSP90 (Homo sapiens, UniProt P07900+P08238). Description: Inhibition of HSP90 in human JR8 cells assessed as down-regulation of survivin protein at IC80 concentration after 24 hrs by immunoblotting. Type of assay: cell-based. The gist of the method:
(§1)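 Cells seeded at 100,000 cells/mL, treated 24 h later for 24 h at the equitoxic IC80 concentration given per compound and cell line. Whole-cell extracts (40 µg) run on SDS-PAGE and immunoblotted. Actin was the loading control, and tubulin the loading control for EGFR.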
On the technique in general: In western blotting, separated proteins are transferred to a membrane and probed.

The target of assay [6] is T1, Heat shock protein HSP90. Nature of the assay: Inhibition of HSP90 in human JR8 cells assessed as down-regulation of EGFR protein at IC80 concentration after 24 hrs by immunoblotting. In kind it is cell-based. The gist of the method:
as §1

Assay [7] deals with T1, Heat shock protein HSP90. Nature of the assay: Inhibition of HSP90 in human JR8 cells assessed as down-regulation of Akt protein at IC80 concentration after 24 hrs by immunoblotting. Type of assay: cell-based. The gist of the method:
as §1

Assay [8] deals with T1, Heat shock protein HSP90. Description: Inhibition of HSP90 in human JR8 cells assessed as down-regulation of Raf-1 protein at IC80 concentration after 24 hrs by immunoblotting. In kind it is cell-based. The gist of the method:
as §1

Assay [9] addresses T1, Heat shock protein HSP90. Nature of the assay: Inhibition of HSP90 in human JR8 cells assessed as down-regulation of Cdk4 protein at IC80 concentration after 24 hrs by immunoblotting. Type of assay: cell-based. The gist of the method:
as §1

Molecules are shown by their SMILES. The source made the active and inactive calls. The calls are words filed in the database; no cut-off is given here. Bounds are passed on as bounds.

Broadly, the IC50 is the concentration that inhibits the measured activity by half. By IC80 is commonly meant the point of the concentration-response curve where the effect stands at 80%. High values mean a need for much substance, low ones an effect from little substance.

For the compound `C/C=C/C1=CC2=CC3=C(C(=O)CCCCC)C(=O)O[C@@]3(C)C(=O)C2=CO1` [RUBROPUNCTATIN], the IC50 in the assay with A-431 was 28.2 µM; in the assay with IGROV-1, 28.2 µM; in assay [1], 9.2 µM; in the assay on NCI-H460, > 50 µM; in assay [2] it was 0.04 µM; in [3], > 30 µM.
Consider `CCC(C)/C=C/C=C/C=C/C(=O)/C=C(\O)C1=C2C=C(CC(O)CO)/C(=C/NCCCO)C(=O)[C@]2(C)OC1=O` (some centres undefined), for which the IC50 in assay [4] is 9.47 µM; in the assay with A-431, 3.3 µM; with IGROV-1, 1.9 µM; in assay [1], 13.1 µM; in the assay on NCI-H460, 11 µM; in [2], 2.29 µM. Also, the IC50 in [3] was found to be 6 µM.
Turning to `C/C=C/C1=CC2=C(CO1)C(=O)[C@]1(C)OC(=O)[C@H](C(=O)CCCCCCC)[C@H]1C2` [ANKAFLAVIN], the IC50 in the assay on A-431 was 7.05 µM; in the assay with IGROV-1 it was 5.08 µM; in assay [1] it was 26.3 µM; in the assay with NCI-H460 it was 30 µM; in assay [2] it was > 100 µM; in assay [3] it was 5.64 µM.
`CCC(C)/C=C/C=C/C=C/C(=O)/C=C(\O)C1=C2C=C(CC(O)CO)/C(=C/NCCCCC(NC(C)=O)C(=O)O)C(=O)[C@]2(C)OC1=O` (some centres undefined): the IC50 stood at 5.77 µM in [4]; 4.48 µM with A-431; 2.32 µM with IGROV-1; 17.3 µM with NCI-H460; 6.83 µM in [2]; 15.5 µM in [3].
As for `C/C=C/C1=CC2=CC3=C(C(=O)CCCCCCC)C(=O)O[C@@]3(C)C(=O)C2=CN1[C@H]1O[C@H](CO)[C@@H](O)[C@H](O)[C@H]1O`, the IC50 in [4] is > 10 µM; in the assay on A-431, > 18 µM; with IGROV-1, > 18 µM; in assay [1], > 50 µM; in [2], > 50 µM.
Take `C/C=C/C1=CC2=CC3=C(C(=O)CCCCCCC)C(=O)O[C@@]3(C)C(=O)C2=CO1` [MONASCORUBRIN]: the IC50 is 131 µM in the assay on A-431; 103 µM in the assay on IGROV-1; 22.9 µM in assay [1]; > 50 µM with NCI-H460; 0.27 µM in assay [2]; 131 µM in [3].
On to `CCCCCCCCCC[C@H](C)C(=O)C1=C2C3=COC(C)=CC3=CC(=O)[C@]2(C)OC1=O`, for which the IC50 in the assay on A-431 is > 25 µM; in [1] it was > 50 µM; in the assay with NCI-H460, > 50 µM; in assay [2], > 100 µM.
As to `CCC(C)/C=C/C=C/C=C/C(=O)/C=C(\O)C1=C2CC3=C(COC(CO)C3)C(=O)[C@]2(C)OC1=O` (some centres undefined) [BULGARIALACTONE D], the IC50 is 17.6 µM with A-431, > 50 µM in assay [1], > 50 µM in the assay with NCI-H460 and > 100 µM in assay [2].
For `C/C=C/C1=CC2=C(CO1)C(=O)[C@]1(C)OC(=O)[C@H](C(=O)CCCCC)[C@H]1C2` [MONASCIN], the IC50 is 17.8 µM in the assay with A-431; > 30 µM in the assay with IGROV-1; > 50 µM in assay [1]; > 50 µM in the assay on NCI-H460; > 100 µM in assay [2]; 30.6 µM in assay [3].
Consider `CCC(C)CCCCCCC(=O)/C=C(\O)C1=C2C=C(CC(O)CO)/C(=C/NCc3ccccc3)C(=O)[C@]2(C)OC1=O` (some centres undefined), for which the IC50 worked out at 4 µM in [4]; 4.24 µM in the assay on A-431; 2.86 µM in the assay on IGROV-1; 19.9 µM in assay [1]; 30 µM in the assay on NCI-H460; 37.5 µM in [2]. In assay [3], this compound registered an IC50 of 9.02 µM.
`CCCCCCCCCC[C@H](C)C(=O)C1=C2C3=CN(Cc4ccccc4)C(C)=CC3=CC(=O)[C@]2(C)OC1=O`: the half-inhibitory concentration (IC50) in assay [4] was 4.5 µM; in the assay with A-431 it was 2 µM; in assay [1], > 50 µM; in the assay on NCI-H460, 6.7 µM; in assay [2], > 100 µM.
Turning to `CCC(C)/C=C/C=C/C=C/C(=O)/C=C(\O)C1=C2C=C3CC(C)OC=C3C(=O)[C@]2(C)OC1=O` (some centres undefined) [BULGARIALACTONE A], the IC50 was 6.87 µM in the assay with A-431; 4.12 µM in the assay on IGROV-1; > 50 µM in assay [1]; 18.7 µM in the assay with NCI-H460; > 100 µM in assay [2]; 11.5 µM in [3].
`CCC(C)CCCCCCC(=O)/C=C(\O)C1=C2C=C3CC(CO)OC=C3C(=O)[C@]2(C)OC1=O` (some centres undefined): the IC50 was found to be 1.2 µM in the assay with A-431; 0.8 µM in the assay with IGROV-1; 14.5 µM in assay [1]; 21.3 µM in the assay on NCI-H460; 35.4 µM in assay [2]; 5.7 µM in assay [3]. This compound showed an IC80 in [3] of 9.3 µM.
For the compound `COC1=C2C[C@@H](C)C[C@H](OC)[C@H](O)[C@@H](C)/C=C(\C)[C@H](OC(N)=O)[C@@H](OC)/C=C\C=C(/C)C(=O)NC(=CC1=O)C2=O` [GELDANAMYCIN], it took 0.2 µM to reach half-maximal inhibition in the assay on A-431 (IC50).
With `CCCCCCCC[C@H](C)C(=O)C1=C2C3=COC(C)=CC3=CC(=O)[C@]2(C)OC1=O`, the IC50 in the assay with A-431 was > 25 µM; in assay [1] it was > 50 µM; in the assay on NCI-H460, > 50 µM; in [2] it was > 100 µM.
As for `CCCCCCCCCC(=O)C1=C2C3=COC(C)=CC3=CC(=O)[C@]2(C)OC1=O`, the IC50 in the assay on A-431 was 26 µM; in the assay on IGROV-1, 26 µM; in assay [1] it was > 50 µM; in assay [2] it was > 100 µM; in [3], 26 µM.
In the assay on A-431, `C=CCNC1=C2C[C@@H](C)C[C@H](OC)[C@H](O)[C@@H](C)/C=C(\C)[C@H](OC(N)=O)[C@@H](OC)/C=C\C=C(/C)C(=O)NC(=CC1=O)C2=O` [TANESPIMYCIN] had a half-maximal inhibitory concentration (IC50) of 0.07 µM and an IC80 of 0.1 µM.
Consider `CCCCCCCC(=O)C1=C2C3=COC(C)=CC3=CC(=O)[C@]2(C)OC1=O`, for which the IC50 in the assay with A-431 is > 28 µM; in the assay with IGROV-1, > 28 µM; in assay [1], > 50 µM; with NCI-H460, > 50 µM; in assay [2] it was > 100 µM; in assay [3], > 28 µM.
On to `C/C=C/C1=CC2=CC3=C(C(=O)CCCCCCC)C(=O)O[C@@]3(C)C(=O)C2=CN1Cc1ccccc1`, for which the IC50 amounted to 2.28 µM in assay [4]; 2.67 µM with A-431; 3.46 µM in the assay with IGROV-1; 3.4 µM in the assay with NCI-H460; 0.004 µM in assay [2]; 4 µM in assay [3]. For the same compound, the inhibition result on Heat shock protein HSP90 [5], on Heat shock protein HSP90 [6], on Heat shock protein HSP90 [7] and on Heat shock protein HSP90 [9] was “Active” in each case. Moreover, the 80% effect level in [3] (IC80) was put at 6.36 µM. Moreover, the Raf-1 protein down-regulation result on Heat shock protein HSP90 [8] was “Active”.
On to `CCC(C)CCCCCC/C(=C/C(=O)C1=C2C=C(CC(O)CO)/C(=C/NCc3ccccc3)C(=O)[C@]2(C)OC1=O)NCc1ccccc1` (some centres undefined), for which the IC50 in assay [4] came to 4.36 µM; in the assay with A-431, 1.2 µM; with IGROV-1 it was 0.8 µM; in assay [1], 14.5 µM; with NCI-H460 it was 21.3 µM; in assay [2], 35.4 µM. The compound further had an IC50 in [3] of 5.7 µM. Besides, the inhibition entry at Heat shock protein HSP90 [5], at Heat shock protein HSP90 [6], on Heat shock protein HSP90 [7] and at Heat shock protein HSP90 [9] was “Active” throughout. Moreover, the Raf-1 protein down-regulation entry on Heat shock protein HSP90 [8] was “Active”.
`CCC(C)/C=C/C=C/C=C/C(=O)/C=C(\O)C1=C2C=C3C=CN(Cc4ccccc4)C=C3C(=O)[C@]2(C)OC1=O` (some centres undefined): the IC50 in assay [4] was 2.92 µM; in the assay on A-431, 3.98 µM; in the assay on IGROV-1, 2.92 µM; in [1] it was 8.9 µM; with NCI-H460 it was > 20 µM; in [2], 0.28 µM. Further, in assay [3], the IC50 came to 5.16 µM.

Values taken from ChEMBL document CHEMBL1212874, “Natural and semisynthetic azaphilones as a new scaffold for Hsp90 inhibitors” (Bioorg Med Chem, 2010).
